Where “and” joins values, the source holds several entries; their conditions need not be identical. Equal entries are not always repeated.
System: HEK-293T
Assay: Multiplex assay against HEK293T
Type: toxicity, cell-based
Conditions: human
How it was run: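 Cells were classed with CellPathfinder machine-learning gating, first as Hoechst high-intensity objects or normal cells, then (normal cells) as healthy, pyknosed or fragmented nuclei, and finally (pyknosed cells) as mitotic or apoptotic. Staining of live cells at seeding used Hoechst33342, BioTracker Green Microtubule Cytoskeleton Dye, MitoTracker Red and Annexin V Alexa Fluor 680, with imaging on a CQ1 microscope at 37°C and 5% CO2 after compound addition. Tubulin, mitochondrial-mass and membrane-permeability phenotypes are per cents of healthy-nucleus cells.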

[1] = 12 h, 1 µM, compound concentration 1 uM
[2] = 12 h, 10 µM, compound concentration 10 uM
[3] = 24 h, 1 µM, compound concentration 1 uM
[4] = 24 h, 10 µM, compound concentration 10 uM
[5] = 48 h, 1 µM, compound concentration 1 uM
[6] = 48 h, 10 µM, compound concentration 10 uM

Compound: O=C(NCCN1CCC(n2c(=O)[nH]c3cc(Cl)ccc32)CC1)c1ccc(F)cc1 [HALOPEMIDE]
- Population Apoptotic (%) [1]: 46% and 43%
- Population Fragmented Nuclei (%) [1]: 5%
- Population Healthy Nuclei (%) [1]: 81% and 79%
- Population Hoechst High Intensity Objects (%) [1]: 7% and 10%
- Population Membrane Permeable-Phenotype (%) [1]: 0%
- Population Mitochondria Different-Phenotype (%) [1]: 54% and 62%
- Population Mitotic Cells (%) [1]: 53% and 56%
- Population Normal (%) [1]: 92% and 89%
- Population Pyknosed Nuclei (%) [1]: 13% and 15%
- Population Tubulin-Different-Phenotype (%) [1]: 42% and 29%
- Total Cell Count [1]: 334 and 373
- Population Apoptotic (%) [2]: 39% and 65%
- Population Fragmented Nuclei (%) [2]: 5% and 6%
- Population Healthy Nuclei (%) [2]: 74% and 72%
- Population Hoechst High Intensity Objects (%) [2]: 14% and 13%
- Population Membrane Permeable-Phenotype (%) [2]: 0% and 1%
- Population Mitochondria Different-Phenotype (%) [2]: 76% and 84%
- Population Mitotic Cells (%) [2]: 60% and 34%
- Population Normal (%) [2]: 85% and 86%
- Population Pyknosed Nuclei (%) [2]: 20% and 21%
- Population Tubulin-Different-Phenotype (%) [2]: 68% and 59%
- Total Cell Count [2]: 460 and 319
- Population Apoptotic (%) [3]: 40%
- Population Fragmented Nuclei (%) [3]: 7% and 9%
- Population Healthy Nuclei (%) [3]: 79%
- Population Hoechst High Intensity Objects (%) [3]: 3% and 6%
- Population Membrane Permeable-Phenotype (%) [3]: 1% and 0%
- Population Mitochondria Different-Phenotype (%) [3]: 35% and 37%
- Population Mitotic Cells (%) [3]: 59%
- Population Normal (%) [3]: 96% and 93%
- Population Pyknosed Nuclei (%) [3]: 12% and 11%
- Population Tubulin-Different-Phenotype (%) [3]: 24% and 21%
- Total Cell Count [3]: 471 and 508
- Population Apoptotic (%) [4]: 27% and 64%
- Population Fragmented Nuclei (%) [4]: 8% and 9%
- Population Healthy Nuclei (%) [4]: 72% and 70%
- Population Hoechst High Intensity Objects (%) [4]: 8%
- Population Membrane Permeable-Phenotype (%) [4]: 1% and 0%
- Population Mitochondria Different-Phenotype (%) [4]: 63% and 78%
- Population Mitotic Cells (%) [4]: 72% and 35%
- Population Normal (%) [4]: 91%
- Population Pyknosed Nuclei (%) [4]: 19% and 20%
- Population Tubulin-Different-Phenotype (%) [4]: 64% and 62%
- Total Cell Count [4]: 580 and 361
- Population Apoptotic (%) [5]: 30% and 28%
- Population Fragmented Nuclei (%) [5]: 13%
- Population Healthy Nuclei (%) [5]: 79%
- Population Hoechst High Intensity Objects (%) [5]: 1% and 3%
- Population Membrane Permeable-Phenotype (%) [5]: 1% and 0%
- Population Mitochondria Different-Phenotype (%) [5]: 21%
- Population Mitotic Cells (%) [5]: 69% and 71%
- Population Normal (%) [5]: 98% and 96%
- Population Pyknosed Nuclei (%) [5]: 6% and 7%
- Population Tubulin-Different-Phenotype (%) [5]: 16% and 10%
- Total Cell Count [5]: 841 and 675
- Population Apoptotic (%) [6]: 37% and 60%
- Population Fragmented Nuclei (%) [6]: 14%
- Population Healthy Nuclei (%) [6]: 72% and 74%
- Population Hoechst High Intensity Objects (%) [6]: 8% and 6%
- Population Membrane Permeable-Phenotype (%) [6]: 1%
- Population Mitochondria Different-Phenotype (%) [6]: 57% and 64%
- Population Mitotic Cells (%) [6]: 62% and 40%
- Population Normal (%) [6]: 91% and 93%
- Population Pyknosed Nuclei (%) [6]: 12% and 11%
- Population Tubulin-Different-Phenotype (%) [6]: 55%
- Total Cell Count [6]: 706 and 531

Compound: O=C(NCc1cccc(O)c1)Nc1nc(-c2ccncc2)cs1
- Population Apoptotic (%) [1]: 7.14% and 10.34%
- Population Fragmented Nuclei (%) [1]: 2.92% and 3.91%
- Population Healthy Nuclei (%) [1]: 52.8% and 28.12%
- Population Hoechst High Intensity Objects (%) [1]: 0.24% and 0%
- Population Membrane Permeable-Phenotype (%) [1]: 0.92% and 0%
- Population Mitochondria Different-Phenotype (%) [1]: 22.12% and 19.44%
- Population Mitotic Cells (%) [1]: 92.86% and 89.66%
- Population Normal (%) [1]: 99.76% and 100%
- Population Pyknosed Nuclei (%) [1]: 44.28% and 67.97%
- Population Apoptotic (%) [2]: 7.43% and 12.61%
- Population Fragmented Nuclei (%) [2]: 2.74% and 5.1%
- Population Healthy Nuclei (%) [2]: 52.13% and 34.18%
- Population Hoechst High Intensity Objects (%) [2]: 0%
- Population Membrane Permeable-Phenotype (%) [2]: 4.09% and 0%
- Population Mitochondria Different-Phenotype (%) [2]: 19.88% and 13.43%
- Population Mitotic Cells (%) [2]: 92.57% and 87.39%
- Population Normal (%) [2]: 100%
- Population Pyknosed Nuclei (%) [2]: 45.12% and 60.71%
- Total Cell Count [2]: 328 and 196
- Population Apoptotic (%) [3]: 13.54% and 22%
- Population Fragmented Nuclei (%) [3]: 2.1% and 4.17%
- Population Healthy Nuclei (%) [3]: 77.73% and 54.17%
- Population Hoechst High Intensity Objects (%) [3]: 0%
- Population Membrane Permeable-Phenotype (%) [3]: 0.54% and 0%
- Population Mitochondria Different-Phenotype (%) [3]: 3.78% and 6.15%
- Population Mitotic Cells (%) [3]: 86.46% and 78%
- Population Normal (%) [3]: 100%
- Population Pyknosed Nuclei (%) [3]: 20.17% and 41.67%
- Population Tubulin-Different-Phenotype (%) [3]: 3.51% and 9.23%
- Population Apoptotic (%) [4]: 12.64% and 13.27%
- Population Fragmented Nuclei (%) [4]: 3.74%
- Population Healthy Nuclei (%) [4]: 72.99% and 50.47%
- Population Hoechst High Intensity Objects (%) [4]: 0% and 0.93%
- Population Membrane Permeable-Phenotype (%) [4]: 1.1% and 0%
- Population Mitochondria Different-Phenotype (%) [4]: 5.86% and 10.19%
- Population Mitotic Cells (%) [4]: 87.36% and 86.73%
- Population Normal (%) [4]: 100% and 99.07%
- Population Pyknosed Nuclei (%) [4]: 23.26% and 45.79%
- Population Tubulin-Different-Phenotype (%) [4]: 5.86% and 3.7%
- Total Cell Count [4]: 374 and 216
- Population Apoptotic (%) [5]: 17.39% and 25%
- Population Fragmented Nuclei (%) [5]: 2.27% and 10.14%
- Population Healthy Nuclei (%) [5]: 86.57% and 68.24%
- Population Hoechst High Intensity Objects (%) [5]: 0.16% and 0.67%
- Population Membrane Permeable-Phenotype (%) [5]: 5.42% and 4.95%
- Population Mitochondria Different-Phenotype (%) [5]: 14.95% and 15.84%
- Population Mitotic Cells (%) [5]: 82.61% and 75%
- Population Normal (%) [5]: 99.84% and 99.33%
- Population Pyknosed Nuclei (%) [5]: 11.17% and 21.62%
- Population Apoptotic (%) [6]: 22.81% and 34.48%
- Population Fragmented Nuclei (%) [6]: 4.16% and 5.49%
- Population Healthy Nuclei (%) [6]: 85.07% and 70.04%
- Population Hoechst High Intensity Objects (%) [6]: 0.19% and 0%
- Population Membrane Permeable-Phenotype (%) [6]: 4% and 0.6%
- Population Mitochondria Different-Phenotype (%) [6]: 19.78% and 24.1%
- Population Mitotic Cells (%) [6]: 77.19% and 65.52%
- Population Normal (%) [6]: 99.81% and 100%
- Population Pyknosed Nuclei (%) [6]: 10.78% and 24.47%
- Population Tubulin-Different-Phenotype (%) [6]: 0.89% and 5.42%
- Total Cell Count [6]: 530 and 237

Reference: ChEMBL document CHEMBL5724801, “EUbOPEN Chemogenomics Library - Multiplex” (2024)
